# Screening results: PubChem, Broad Institute
# In the library only some 5.8% were active in any assay of this set; here they are far more common.
# IDH1 mut inh – inhibitors of human IDH1 R132H. O75874. 70,000 tested, 0.18% active. AID 624101. inhibition, % at 10 µM. IDH1 R132H reductase, diaphorase/resazurin fluorescence, 60 min; in the data active means inhibition above about 34%; inconclusive means no clear call, values can overlap the other calls; inactive means below about 11%;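 further: 0% = DMSO and 100% = no enzyme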
# Target sequence (O75874 whole entry R132H): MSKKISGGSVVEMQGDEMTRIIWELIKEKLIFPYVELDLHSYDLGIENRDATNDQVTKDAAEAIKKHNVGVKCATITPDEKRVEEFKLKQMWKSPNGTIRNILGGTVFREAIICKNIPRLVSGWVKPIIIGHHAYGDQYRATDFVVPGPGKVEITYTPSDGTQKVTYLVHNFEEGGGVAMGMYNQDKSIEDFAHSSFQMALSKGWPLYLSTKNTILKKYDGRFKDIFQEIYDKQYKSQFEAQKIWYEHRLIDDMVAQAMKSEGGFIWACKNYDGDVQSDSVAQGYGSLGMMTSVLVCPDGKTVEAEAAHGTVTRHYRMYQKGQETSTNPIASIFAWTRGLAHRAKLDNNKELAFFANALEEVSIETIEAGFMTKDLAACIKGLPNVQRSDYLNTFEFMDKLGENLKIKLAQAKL
# Pf Dd2 inh – inhibitors of Plasmodium falciparum Dd2 growth; activity change, % at 10 µM; 94,000 tested, 2.3% active; P. falciparum Dd2 growth, SYBR Green, 72 h; stronger effect = lower value; AID 1159554; in the data active means activity change below about -80%; inconclusive means no clear call, values can overlap the other calls
# T cruzi growth-1 – blocks T. cruzi growth in NIH3T3 culture; T. cruzi beta-gal in NIH3T3, GalScreen luminescence, 90 h; inhibition, % at 8.34 µM; 77,000 tested, 5.9% active; AID 624255;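 active means mean inhibition above about 93%, with at least 55% of replicates each passing it, limit read from the data, passing the limit was not always enough; inconclusive means only one of those two conditions holds; inactive means neither condition holds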
# GASC1 inh – blocks human GASC-1 (KDM4C) demethylase activity; AID 720574; Q9H3R0; GST-KDM4C 2-372, H3K9me3 peptide, LANCE TR-FRET; 96,000 tested, 0.15% active; inhibition, % at 12.5 µM;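 active means mean replicate inhibition above about 25%, with at least 55% of replicates also reaching it, limit read from the data, passing the limit was not always enough; inconclusive means only one of those two conditions met; inactive means neither condition met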
#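 System – N-terminal GST-fused human GASC-1 (KDM4C) fragment, residues 2-372 · Input – enzyme final amount 10 nM · Technique – LANCE TR-FRET, Eu antibody, ULight-streptavidin, EDTA, ex 340 nm, em 618/671 nm · Medium – HEPES buffer, pH 7.5, plus ascorbate · Incubation – enzyme reaction 30 min, then detection 60 min, both room temperature · Reagent – H3K9me3 peptide with Fe(II)/2OG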
# T cruzi growth-2 – blocks T. cruzi growth in NIH3T3 host cells. T. cruzi beta-gal in NIH3T3, GalScreen luminescence, 90 h. 5,600 tested, 72% active. inhibition, % at 8.35 µM. shares compounds with T cruzi growth-1;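 active means mean replicate inhibition above about 95% and at least 55% of replicates individually reaching it, limit read from the data; inconclusive means only one of the two criteria is met; inactive means neither criterion is met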
# T cruzi growth-3 – Trypanosoma cruzi proliferation inhibition. shares compounds with T cruzi growth-1. T. cruzi beta-gal in NIH3T3, GalScreen luminescence, 90 h. inhibition, % at 2.09 µM. 5,600 tested, 21% active;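 active means mean inhibition above about 95%, with at least 55% of replicates also reaching it, limit read from the data; inconclusive means meets just one of the two conditions; inactive means meets neither condition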;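 further: plate controls were neutral control median for no effect and positive control median for full effect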
# 3T3 cytotox – kills mouse NIH/3T3 fibroblasts; cytotoxicity (signal decrease), % at 8.35 µM; AID 651742; shares compounds with T cruzi growth-1; 5,600 tested, 14% active; NIH/3T3 viability, CellTiter-Glo ATP luminescence, 90 h;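 active means mean signal decrease across replicates above about 35% based on untreated-well scatter, with enough replicates individually passing, limit read from the data; inconclusive means no rule stated though some were filed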;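 further: 0% = median of neutral control wells and 100% = median of positive control wells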
# 3T3 cytotox 2 – cytotoxicity in mouse NIH/3T3 fibroblasts. shares compounds with T cruzi growth-1. NIH/3T3 viability, CellTiter-Glo ATP luminescence, 90 h. inhibition, % at 24.9 µM. 5,600 tested, 56% active. AID 651744;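 active means mean loss of cell viability signal at or above a set limit, and enough replicates individually reaching it; inconclusive means meets only the mean limit or only the replicate share; inactive means meets neither condition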;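 further: 0% = median of neutral control wells and 100% = median of positive control wells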
# Numbers without * were called inactive; ? = inconclusive; . = no result given.
SMILES,IDH1 mut inh,Pf Dd2 inh,T cruzi growth-1,GASC1 inh,T cruzi growth-2,T cruzi growth-3,3T3 cytotox,3T3 cytotox 2
O=C(c1ccncc1)N1CCCCN2[C@H](CO)[C@H](c3ccc(-c4ccccc4)cc3)[C@@H]2C1,.,46,119*,-1,82,6,-9,18
COc1cccc(S(=O)(=O)N[C@H]2CC[C@@H](CC(=O)NCc3ccccc3)O[C@@H]2CO)c1,0,-5,24,3,.,.,.,.
C[C@H]1CN([C@@H](C)CO)S(=O)(=O)c2ccc(/C=C/c3ccccc3)cc2O[C@@H]1CN(C)Cc1cncnc1,0,-68,122*,1,100*,104*,69*,97*
COc1ccc(S(=O)(=O)N(C)C[C@@H]2OCCCC[C@H](C)Oc3ccc(NC(=O)C4CCCCC4)cc3C(=O)N([C@@H](C)CO)C[C@H]2C)cc1,.,-78,81,0,.,.,.,.
C[C@@H]1CN([C@@H](C)CO)S(=O)(=O)c2ccc(C#CC3CC3)cc2O[C@@H]1CN(C)C(=O)C1CCCCC1,.,-16,100*,-1,105*,88,14,20
CCC(=O)N1CCCCN2[C@@H](CO)[C@H](c3ccc(-c4cccc(C(=O)N(C)C)c4)cc3)[C@@H]2C1,.,30,100*,0,96*,84,4,21
CO[C@H]1CN(C)C(=O)c2cc(NC(=O)C3CC3)ccc2OC[C@H](C)N(Cc2cc(F)ccc2F)C[C@@H]1C,0,-77,97*,-1,108*,25,21,45*
O=C(NCC1CC1)[C@@H]1[C@@H](CO)[C@@H]2Cn3c(ccc(-c4cncnc4)c3=O)[C@@H]2N1C(=O)NC1CCCC1,.,.,-29,2,.,.,.,.
C[C@@H]1CCCCO[C@@H](CN(C)Cc2ccc(C(F)(F)F)cc2)[C@@H](C)CN([C@H](C)CO)C(=O)c2cc(NS(=O)(=O)c3ccc(Cl)cc3)ccc2O1,.,-8,108*,-1,95*,110*,25,102*
COCC(=O)N1[C@@H](C#N)[C@@H](c2ccc(C#Cc3ccccc3F)cc2)[C@@H]1CO,.,-7,106*,2,89,41,18,94*
CO[C@H]1CN(C)C(=O)c2ccc(NS(=O)(=O)c3cccc(F)c3)cc2OC[C@@H](C)N(Cc2cc(F)ccc2F)C[C@H]1C,0,-9,.,1,.,.,.,.
Cc1noc(C)c1S(=O)(=O)Nc1ccc2c(c1)C(=O)N([C@@H](C)CO)C[C@H](C)[C@H](CN(C)Cc1ccc3c(c1)OCO3)OCCCC[C@@H](C)O2,.,-58,-18,1,.,.,.,.
CO[C@@H]1CN(C)C(=O)c2cc(NC(=O)NC(C)C)ccc2OC[C@@H](C)NC[C@@H]1C,.,36,5,-1,.,.,.,.
CCCC#Cc1ccc([C@H]2[C@@H](CO)N(C(=O)C3CCC3)[C@H]2C#N)cc1,.,-15,.,-2,.,.,.,.
C[C@H]1CN([C@@H](C)CO)S(=O)(=O)c2ccc(C#CC3CC3)cc2O[C@@H]1CN(C)C(=O)C1CCCCC1,.,-36,111*,1,106*,92,11,45*
COCCNC(=O)c1cc2c(c(-c3cccc(-c4ccc(C#N)cc4)c3)n1)[C@H](CCO)N(C(=O)CC1CC1)C2,.,-54,.,0,.,.,.,.
COc1ccccc1-c1ccc2c(c1)O[C@H](CN(C)S(=O)(=O)c1ccc(F)cc1)[C@H](C)CN([C@H](C)CO)S2(=O)=O,0,-37,102*,-1,103*,84,29,43*
C[C@H](CO)N1C[C@H](C)[C@@H](CN(C)Cc2ccccc2)OCCCC[C@H](C)Oc2ccc(NC(=O)c3ccncc3)cc2C1=O,.,15,74,-1,.,.,.,.
C[C@@H]1CCCCO[C@H](CN(C)S(=O)(=O)c2ccc(F)cc2)[C@H](C)CN([C@@H](C)CO)C(=O)c2cc(NC(=O)Nc3ccc4c(c3)OCO4)ccc2O1,.,-81*,100*,-2,102*,72,-18,12
C[C@H]1CN([C@@H](C)CO)C(=O)c2cccc(NC(=O)c3ccc(-c4nccs4)cc3)c2O[C@H]1CN(C)C(=O)Nc1ccc(C(F)(F)F)cc1,.,-45,95,-3,.,.,.,.
C[C@@H]1CCCCO[C@@H](CN(C)S(=O)(=O)c2ccc(Cl)cc2)[C@@H](C)CN([C@@H](C)CO)C(=O)c2cc(NC(=O)Nc3ccc4c(c3)OCO4)ccc2O1,.,-88*,97*,0,105*,79,16,27
O=C(CSc1ncnc2sc(-c3ccccc3)cc12)Nc1ccccc1C(F)(F)F,0,.,.,.,.,.,.,.
COc1ccc2c3c([nH]c2c1)[C@H](CO)N(Cc1ccccc1)CC31CN(C(=O)Cc2ccccc2)C1,.,28,.,.,.,.,.,.
CC(C)NC(=O)N1[C@H](C#N)[C@H](c2ccc(C#CC3CCCC3)cc2)[C@H]1CO,.,-69,102*,0,103*,101*,-9,4
COc1ccc(S(=O)(=O)N(C)C[C@H]2Oc3cc(C4=CCCC4)ccc3S(=O)(=O)N([C@@H](C)CO)C[C@H]2C)cc1,0,-28,122*,7,101*,105*,45*,54*
SMILES,IDH1 mut inh,Pf Dd2 inh,T cruzi growth-1,GASC1 inh,T cruzi growth-2,T cruzi growth-3,3T3 cytotox,3T3 cytotox 2
C[C@H]1CCCCO[C@@H](CN(C)C(=O)Nc2ccc(C(F)(F)F)cc2)[C@@H](C)CN([C@@H](C)CO)C(=O)c2cc(NS(=O)(=O)c3ccc(F)cc3)ccc2O1,.,-46,87,0,.,.,.,.
C[C@@H]1CCCCO[C@@H](CN(C)Cc2ccc3c(c2)OCO3)[C@H](C)CN([C@H](C)CO)C(=O)c2cc(NC(=O)Nc3ccc(C(F)(F)F)cc3)ccc2O1,.,-69,119*,-2,102*,110*,32,104*
COc1cccc(S(=O)(=O)N2CCCCN3[C@H](CO)[C@@H](c4ccc(-c5cccnc5)cc4)[C@H]3C2)c1,.,2,55,0,.,.,.,.
COc1ccc(S(=O)(=O)N(C)C[C@H]2Oc3cc(C4=CCCC4)ccc3S(=O)(=O)N([C@H](C)CO)C[C@@H]2C)cc1,-2,-66,51,2,.,.,.,.
CC(C)C#Cc1ccc([C@@H]2[C@@H](CO)N3CCCCN(C(=O)c4ccc5c(c4)OCO5)C[C@@H]23)cc1,.,-6,84,0,.,.,.,.
C[C@@H]1CN([C@@H](C)CO)S(=O)(=O)c2ccc(C#Cc3ccccc3F)cc2O[C@H]1CN(C)C(=O)Cc1cccnc1,5,-43,96*,-3,104*,36,34,73*
C[C@@H]1CN([C@@H](C)CO)S(=O)(=O)c2ccc(C#Cc3ccccn3)cc2O[C@H]1CN(C)Cc1ccccc1,-2,-73,86*,-43,?,103*,19,33*
